Test results reported in ChEMBL document CHEMBL1773023, “Potent and selective phosphopeptide mimetic prodrugs targeted to the Src homology 2 (SH2) domain of signal transducer and activator of transcription 3” (J Med Chem, 2011).
One block for each compound: values may come before it. Calls of active or inactive are those of the source. The calls are words filed in the database; no cut-off is given here.

Legend:
[1] = target: T1, Signal transducer and activator of transcription 3 (Homo sapiens, UniProt P40763); assay: Inhibition of SH2 domain of Stat3 constitutive phosphorylation at Tyr705 in human MDA-MB-468 cells at 5 uM after 2 hrs by Western blotting; format: cell-based
Summary of the method: (§1)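 MDA-MB-468 cells (4×10^5/well, DMEM 10% FCS, overnight) given prodrug from freshly made 10 mM DMSO stock for 2 h. Lysates in Hepes pH 7.4 Triton buffer with phosphatase/protease inhibitors; 12 μg protein on 8% SDS-PAGE, PVDF, probed for pStat3 Y705 by ECL, then stripped and reprobed for total Stat3.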

MDA-MB-468 [2] = assay: Cytotoxicity against human MDA-MB-468 cells after 72 hrs by MTT assay; format: functional, cell-based; settings: MDA-MB-468, 72 h
Summary of the method: (§2)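 MDA-MB-468 cells in DMEM/10% FBS, 1500 cells/well in triplicate; medium changed next day. Prodrug stock 10 mM in ethanol, diluted into wells (ethanol <1% final); single dose or daily re-addition at 24 and 48 h in same medium. MTT read-out at 72 h; assays run three times.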

[3] = target: T1, Signal transducer and activator of transcription 3; assay: Inhibition of SH2 domain of Stat3 constitutive phosphorylation at Tyr705 in human MDA-MB-468 cells at 25 uM after 2 hrs by Western blotting; format: cell-based; summary of the method: as §1
MDA-MB-468 [4] = assay: Selectivity ratio of inhibition of IFNgamma-induced Stat1 phosphorylation at Tyr701 to inhibition of EGF-induced SH2 domain of Stat3 phosphorylation at Tyr705 in human MDA-MB-468 cells; format: cell-based
[5] = target: T2, Signal transducer and activator of transcription 1-alpha/beta (Homo sapiens) (UniProt P42224); assay: Inhibition of IFN-gamma-induced Stat1 phosphorylation at Tyr701 in human MDA-MB-468 cells treated 1.5 hrs before IFN-gamma challenge measured after 30 mins by Western blotting; format: cell-based
T2 sequence (whole entry): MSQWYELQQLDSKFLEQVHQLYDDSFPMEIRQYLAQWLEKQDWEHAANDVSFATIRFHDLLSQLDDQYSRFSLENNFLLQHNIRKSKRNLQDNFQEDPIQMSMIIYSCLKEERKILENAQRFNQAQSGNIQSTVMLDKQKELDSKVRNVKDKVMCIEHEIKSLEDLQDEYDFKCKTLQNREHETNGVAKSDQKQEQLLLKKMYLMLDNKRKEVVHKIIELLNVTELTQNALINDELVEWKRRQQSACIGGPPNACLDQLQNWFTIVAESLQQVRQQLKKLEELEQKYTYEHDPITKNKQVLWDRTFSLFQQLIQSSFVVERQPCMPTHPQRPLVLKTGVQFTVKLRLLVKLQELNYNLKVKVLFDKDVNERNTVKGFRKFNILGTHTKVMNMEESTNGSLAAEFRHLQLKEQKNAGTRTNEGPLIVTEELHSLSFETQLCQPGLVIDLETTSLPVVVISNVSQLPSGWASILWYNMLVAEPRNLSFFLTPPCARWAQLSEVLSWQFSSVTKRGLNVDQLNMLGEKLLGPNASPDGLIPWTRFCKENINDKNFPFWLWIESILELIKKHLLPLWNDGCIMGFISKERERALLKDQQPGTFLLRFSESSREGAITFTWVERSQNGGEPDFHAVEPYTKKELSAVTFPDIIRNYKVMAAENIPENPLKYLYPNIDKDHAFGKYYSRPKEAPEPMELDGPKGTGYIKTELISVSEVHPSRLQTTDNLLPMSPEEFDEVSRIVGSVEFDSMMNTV
Summary of the method: (§3)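 MDA-MB-468 cells exposed to rising prodrug concentrations for 1.5 h, then interferon γ 25 ng/mL for 30 min; Western blot for pTyr701 and total Stat1.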

[6] = target: T1, Signal transducer and activator of transcription 3; assay: Inhibition of SH2 domain of Stat3 constitutive phosphorylation at Tyr705 in human MDA-MB-468 cells at 5 uM after 30 mins by Western blotting; format: cell-based
Summary of the method: (§4)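 MDA-MB-468 cells given a single 5 μM prodrug dose and harvested at set times; pTyr705 and total Stat3 by Western blot of 12 μg lysate protein on 8% SDS-PAGE.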

[7] = target: T1, Signal transducer and activator of transcription 3; assay: Inhibition of SH2 domain of Stat3 constitutive phosphorylation at Tyr705 in human MDA-MB-468 cells at 5 uM after 4 hrs by Western blotting; format: cell-based; summary of the method: as §4
[8] = target: Focal adhesion kinase 1 (Homo sapiens) (UniProt Q05397); assay: Inhibition of constitutive FAK phosphorylation at Tyr861 in human MDA-MB-468 cells at 5 uM measured after 2 hrs by Western blotting
[9] = target: T1, Signal transducer and activator of transcription 3; assay: Inhibition of SH2 domain of Stat3 constitutive phosphorylation at Tyr705 in human MDA-MB-468 cells at 5 uM after 8 hrs by Western blotting; format: cell-based; summary of the method: as §4
[10] = target: T1, Signal transducer and activator of transcription 3; assay: Inhibition of EGF-induced SH2 domain of Stat3 phosphorylation at Tyr705 in human MDA-MB-468 cells at 5 uM treated 1.5 hrs before EGF challenge measured after 30 mins by Western blotting; format: cell-based
Summary of the method: (§5)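 MDA-MB-468 cells pretreated 1.5 h with prodrug (5 μM), then EGF 100 ng/mL for 30 min; lysates split onto three PVDF blots probed for phospho/total Stat3, pSer473/total Akt, and phospho/total Stat5.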

[11] = target: T3, Signal transducer and activator of transcription 5A (Homo sapiens) (UniProt P42229); assay: Inhibition of EGF-induced SH2 domain of Stat5 phosphorylation at Tyr694 in human MDA-MB-468 cells at 5 uM treated 1.5 hrs before EGF challenge measured after 30 mins by Western blotting; format: cell-based; summary of the method: as §5
T3 sequence (whole entry): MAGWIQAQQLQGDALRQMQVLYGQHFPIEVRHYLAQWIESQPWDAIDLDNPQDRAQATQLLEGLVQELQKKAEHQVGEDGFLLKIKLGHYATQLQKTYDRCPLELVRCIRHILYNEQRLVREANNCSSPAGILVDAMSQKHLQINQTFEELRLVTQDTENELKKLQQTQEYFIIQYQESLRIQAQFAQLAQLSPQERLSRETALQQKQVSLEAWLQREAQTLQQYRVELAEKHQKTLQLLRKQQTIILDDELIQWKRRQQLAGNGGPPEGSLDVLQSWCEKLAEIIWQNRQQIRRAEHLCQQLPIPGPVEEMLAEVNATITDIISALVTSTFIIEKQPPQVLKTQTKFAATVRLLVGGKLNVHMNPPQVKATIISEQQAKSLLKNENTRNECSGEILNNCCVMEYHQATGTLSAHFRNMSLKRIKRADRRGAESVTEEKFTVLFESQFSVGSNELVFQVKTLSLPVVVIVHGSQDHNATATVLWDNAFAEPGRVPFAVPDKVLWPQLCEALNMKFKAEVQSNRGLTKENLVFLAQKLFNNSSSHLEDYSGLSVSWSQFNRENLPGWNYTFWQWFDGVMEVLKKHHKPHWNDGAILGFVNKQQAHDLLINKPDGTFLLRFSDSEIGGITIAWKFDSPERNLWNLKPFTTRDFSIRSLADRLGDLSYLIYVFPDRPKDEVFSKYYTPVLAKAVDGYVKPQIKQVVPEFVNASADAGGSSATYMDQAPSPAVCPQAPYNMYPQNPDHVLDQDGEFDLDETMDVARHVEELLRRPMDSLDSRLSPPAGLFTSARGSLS

[12] = target: T2, Signal transducer and activator of transcription 1-alpha/beta (Homo sapiens); assay: Inhibition of IFN-gamma-induced Stat1 phosphorylation at Tyr701 in human MDA-MB-468 cells at 5 uM treated 1.5 hrs before IFN-gamma challenge measured after 30 mins by Western blotting; format: cell-based; summary of the method: as §3
[13] = target: T1, Signal transducer and activator of transcription 3; assay: Inhibition of SH2 domain of Stat3 constitutive phosphorylation at Tyr705 in human MDA-MB-468 cells at 0.5 uM after 2 hrs by Western blotting; format: cell-based; summary of the method: as §1
[14] = target: RAC-alpha serine/threonine-protein kinase (Homo sapiens) (UniProt P31749); assay: Inhibition of EGF-induced Akt phosphorylation at Ser473 in human MDA-MB-468 cells at 5 uM treated 1.5 hrs before EGF challenge measured after 30 mins by Western blotting; format: cell-based; summary of the method: as §5
[15] = target: T1, Signal transducer and activator of transcription 3; assay: Inhibition of SH2 domain of Stat3 constitutive phosphorylation at Tyr705 in human MDA-MB-468 cells at 5 uM after 16 hrs by Western blotting; format: cell-based; summary of the method: as §4
MDA-MB-468 [16] = assay: Cytotoxicity against human MDA-MB-468 cells assessed as cell growth inhibition at 10 to 15 uM after 72 hrs by MTT assay; format: functional, cell-based; summary of the method: as §2
MDA-MB-468 [17] = assay: Cytotoxicity against human MDA-MB-468 cells up to 50 uM after 72 hrs by SRB assay; format: functional, cell-based
HCC827 = assay: Cytotoxicity against human HCC827 cells up to 50 uM after 72 hrs by SRB assay; format: functional, cell-based
Summary of the method: (§6)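 Cancer cell lines (MCF-7, SKOV3-ip, HCC-827) dosed daily with prodrug for three days; viability by SRB assay.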

MCF7 = assay: Cytotoxicity against human MCF7 cells up to 50 uM after 72 hrs by SRB assay; format: functional, cell-based; summary of the method: as §6
SKOV3ip = assay: Cytotoxicity against human SKOV3ip cells up to 50 uM after 72 hrs by SRB assay; format: functional, cell-based; summary of the method: as §6

T1 sequence (P40763 whole entry, the tested form may be a part): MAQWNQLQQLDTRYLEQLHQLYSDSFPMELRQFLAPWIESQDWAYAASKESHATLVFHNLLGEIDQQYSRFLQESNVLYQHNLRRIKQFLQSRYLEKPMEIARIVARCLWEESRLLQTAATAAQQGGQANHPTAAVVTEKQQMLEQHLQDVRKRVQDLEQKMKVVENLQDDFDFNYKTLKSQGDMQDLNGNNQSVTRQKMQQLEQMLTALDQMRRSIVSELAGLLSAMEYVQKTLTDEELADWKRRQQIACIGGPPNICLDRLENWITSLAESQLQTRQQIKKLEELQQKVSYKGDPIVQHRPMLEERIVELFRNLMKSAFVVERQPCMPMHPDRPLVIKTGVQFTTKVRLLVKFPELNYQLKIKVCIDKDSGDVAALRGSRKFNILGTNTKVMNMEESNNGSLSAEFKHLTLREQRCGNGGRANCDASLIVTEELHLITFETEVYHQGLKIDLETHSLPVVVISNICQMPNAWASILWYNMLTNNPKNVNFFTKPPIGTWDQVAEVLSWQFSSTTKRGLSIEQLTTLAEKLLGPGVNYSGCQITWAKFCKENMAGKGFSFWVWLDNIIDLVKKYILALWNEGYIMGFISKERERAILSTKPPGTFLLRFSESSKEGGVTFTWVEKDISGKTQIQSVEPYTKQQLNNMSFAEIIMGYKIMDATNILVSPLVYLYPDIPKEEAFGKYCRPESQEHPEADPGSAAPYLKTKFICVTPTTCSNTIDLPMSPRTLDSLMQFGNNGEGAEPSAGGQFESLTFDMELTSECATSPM
RAC-alpha serine/threonine-protein kinase (Homo sapiens), sequence (P31749 whole entry, the tested form may be a part): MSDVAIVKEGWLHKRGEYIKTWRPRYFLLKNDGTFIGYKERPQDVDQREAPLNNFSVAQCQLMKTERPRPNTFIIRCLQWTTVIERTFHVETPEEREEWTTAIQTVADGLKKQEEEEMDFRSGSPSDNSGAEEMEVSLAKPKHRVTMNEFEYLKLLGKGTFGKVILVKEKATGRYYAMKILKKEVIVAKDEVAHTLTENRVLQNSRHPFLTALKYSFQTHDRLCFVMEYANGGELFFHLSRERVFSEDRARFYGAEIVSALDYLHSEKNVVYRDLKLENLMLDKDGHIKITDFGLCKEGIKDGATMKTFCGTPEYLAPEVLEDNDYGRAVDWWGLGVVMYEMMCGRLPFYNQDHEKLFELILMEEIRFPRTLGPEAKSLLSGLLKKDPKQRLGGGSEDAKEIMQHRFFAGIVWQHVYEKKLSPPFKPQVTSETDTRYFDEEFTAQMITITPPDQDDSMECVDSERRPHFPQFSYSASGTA
Focal adhesion kinase 1 (Homo sapiens), sequence (Q05397 2-1052 limits assumed): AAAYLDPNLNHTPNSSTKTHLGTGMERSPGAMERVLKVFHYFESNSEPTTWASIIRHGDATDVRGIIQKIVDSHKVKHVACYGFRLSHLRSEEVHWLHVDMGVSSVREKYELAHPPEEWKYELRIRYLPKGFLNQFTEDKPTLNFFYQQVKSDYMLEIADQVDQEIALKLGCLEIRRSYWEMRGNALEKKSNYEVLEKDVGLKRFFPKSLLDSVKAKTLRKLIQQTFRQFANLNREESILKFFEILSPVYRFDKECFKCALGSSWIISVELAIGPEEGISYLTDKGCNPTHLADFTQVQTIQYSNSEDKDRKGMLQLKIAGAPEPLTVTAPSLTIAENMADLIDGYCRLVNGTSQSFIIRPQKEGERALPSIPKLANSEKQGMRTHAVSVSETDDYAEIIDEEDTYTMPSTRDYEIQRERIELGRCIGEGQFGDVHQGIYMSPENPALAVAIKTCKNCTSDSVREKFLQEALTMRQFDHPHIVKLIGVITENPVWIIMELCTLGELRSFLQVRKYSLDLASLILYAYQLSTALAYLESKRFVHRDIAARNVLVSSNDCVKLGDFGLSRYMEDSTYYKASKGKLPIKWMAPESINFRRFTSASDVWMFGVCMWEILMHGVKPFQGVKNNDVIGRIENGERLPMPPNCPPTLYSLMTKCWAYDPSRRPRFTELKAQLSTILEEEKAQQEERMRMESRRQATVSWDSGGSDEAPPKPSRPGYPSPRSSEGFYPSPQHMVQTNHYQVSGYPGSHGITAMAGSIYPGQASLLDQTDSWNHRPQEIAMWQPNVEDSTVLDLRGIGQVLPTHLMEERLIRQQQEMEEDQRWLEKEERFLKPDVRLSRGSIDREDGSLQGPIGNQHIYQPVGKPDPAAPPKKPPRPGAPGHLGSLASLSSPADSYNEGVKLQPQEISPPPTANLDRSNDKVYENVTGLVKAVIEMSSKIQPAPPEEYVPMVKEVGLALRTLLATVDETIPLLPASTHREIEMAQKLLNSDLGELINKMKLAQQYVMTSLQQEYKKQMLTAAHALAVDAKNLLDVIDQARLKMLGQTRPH

inhibition [1]: Active
Structure (SMILES): CCCC[C@H](NC(=O)/C=C(\C)c1ccc(C(F)(F)P(=O)(OCOC(=O)C(C)(C)C)OCOC(=O)C(C)(C)C)cc1)C(=O)N1CC2CC2C1C(=O)NCCNC(N)=O (mixture of isomers)

inhibition [3]: Active
Structure (SMILES): CCCC[C@H](NC(=O)/C=C(\C)c1ccc(C(F)(F)P(=O)(OCOC(=O)C(C)(C)C)OCOC(=O)C(C)(C)C)cc1)C(=O)N1C[C@@H]2C[C@@H]2[C@@H]1C(=O)N[C@H](C)CCC(N)=O
IC50 (MDA-MB-468 [2]): 30 µM

inhibition [5]: Dose-dependent effect
inhibition [6]: Active
inhibition [7]: Active
inhibition [8]: inactive
inhibition [9]: Active
inhibition [10]: Active
inhibition [11]: inactive
inhibition [12]: Active
inhibition [13]: Active
inhibition [14]: inactive
inhibition [15]: inactive
Structure (SMILES): CCCC[C@H](NC(=O)/C=C(\C)c1ccc(C(F)(F)P(=O)(OCOC(=O)C(C)(C)C)OCOC(=O)C(C)(C)C)cc1)C(=O)N1C[C@H]2C[C@H]2[C@H]1C(=O)N[C@H](C)CCC(N)=O
Ratio (MDA-MB-468 [4]): 10
IC50 (MDA-MB-468 [2]): 30 µM

inhibition [3]: inactive
Structure (SMILES): CCCC[C@H](NC(=O)/C=C(\C)c1ccc(C(F)(F)P(=O)(OCOC(=O)C(C)(C)C)OCOC(=O)C(C)(C)C)cc1)C(=O)N1C[C@@H]2C[C@@H]2[C@@H]1C(=O)N[C@@H](CCC(N)=O)C(C)OCc1ccccc1 (stereo partly drawn)
growth inhibition (GI) (MDA-MB-468 [16]): Active

inhibition [3]: inactive
Structure (SMILES): CCOP(=O)(OCC)C(F)(F)c1ccc(/C(C)=C/C(=O)N[C@H]2CCc3cccc4c3N(C2=O)[C@H](C(=O)N[C@H](C)CCC(N)=O)C4)cc1
growth inhibition (GI) (MDA-MB-468 [17]): inactive
growth inhibition (GI) (HCC827): inactive
growth inhibition (GI) (MCF7): inactive
growth inhibition (GI) (SKOV3ip): inactive
